In ChEMBL document CHEMBL4627291, “A bicyclic pentapeptide-based highly potent and selective pan-SIRT1/2/3 inhibitor harboring Nε-thioacetyl-lysine” (Bioorg Med Chem, 2020):

Legend:
[1] = biological target: T1, NAD-dependent protein deacetylase sirtuin-2 (Homo sapiens, UniProt Q8IXJ6); experiment: Inhibition of His6-tagged human SIRT2 deacetylation activity using SIRT1 acetyl-lysine as substrate in presence of beta-NAD+ after 12 mins by reversed-phase HPLC analysis
T1 sequence (Q8IXJ6 whole entry): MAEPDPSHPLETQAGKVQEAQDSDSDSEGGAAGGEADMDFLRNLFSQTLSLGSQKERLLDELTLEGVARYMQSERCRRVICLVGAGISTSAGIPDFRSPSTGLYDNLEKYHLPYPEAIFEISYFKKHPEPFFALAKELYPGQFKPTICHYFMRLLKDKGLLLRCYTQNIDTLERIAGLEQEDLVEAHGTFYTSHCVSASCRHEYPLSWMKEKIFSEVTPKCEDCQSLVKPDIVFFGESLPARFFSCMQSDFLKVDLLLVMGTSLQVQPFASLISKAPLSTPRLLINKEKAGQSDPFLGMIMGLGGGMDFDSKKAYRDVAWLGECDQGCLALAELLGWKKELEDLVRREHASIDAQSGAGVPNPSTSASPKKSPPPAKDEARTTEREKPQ
Procedure, shortened: (§1)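 Buffer: 50 mM Hepes pH 8.0, 137 mM NaCl, 2.7 mM KCl, 1 mM MgCl₂, 1 mM DTT, 0.5 mM β-NAD⁺, p53 380-384 K382-acetyl pentapeptide. SIRT1 runs use 0.3 mM peptide, 320 nM His₆- or GST-SIRT1, 10 min. SIRT2 runs use 0.39 mM peptide, 309 nM His₆-SIRT2, 12 min. Reactions run at 37 °C, quenched with HCl/acetic acid, read by C18 HPLC at 214 nm, turnover <10%. IC50 from Dixon plots.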

[2] = biological target: T2, NAD-dependent protein deacetylase sirtuin-1 (Homo sapiens, UniProt Q96EB6); experiment: Inhibition of His6/GST-tagged human SIRT1 deacetylation activity using SIRT1 acetyl-lysine as substrate in presence of beta-NAD+ after 10 mins by reversed-phase HPLC analysis; procedure, shortened: as §1
T2 sequence (Q96EB6 whole entry): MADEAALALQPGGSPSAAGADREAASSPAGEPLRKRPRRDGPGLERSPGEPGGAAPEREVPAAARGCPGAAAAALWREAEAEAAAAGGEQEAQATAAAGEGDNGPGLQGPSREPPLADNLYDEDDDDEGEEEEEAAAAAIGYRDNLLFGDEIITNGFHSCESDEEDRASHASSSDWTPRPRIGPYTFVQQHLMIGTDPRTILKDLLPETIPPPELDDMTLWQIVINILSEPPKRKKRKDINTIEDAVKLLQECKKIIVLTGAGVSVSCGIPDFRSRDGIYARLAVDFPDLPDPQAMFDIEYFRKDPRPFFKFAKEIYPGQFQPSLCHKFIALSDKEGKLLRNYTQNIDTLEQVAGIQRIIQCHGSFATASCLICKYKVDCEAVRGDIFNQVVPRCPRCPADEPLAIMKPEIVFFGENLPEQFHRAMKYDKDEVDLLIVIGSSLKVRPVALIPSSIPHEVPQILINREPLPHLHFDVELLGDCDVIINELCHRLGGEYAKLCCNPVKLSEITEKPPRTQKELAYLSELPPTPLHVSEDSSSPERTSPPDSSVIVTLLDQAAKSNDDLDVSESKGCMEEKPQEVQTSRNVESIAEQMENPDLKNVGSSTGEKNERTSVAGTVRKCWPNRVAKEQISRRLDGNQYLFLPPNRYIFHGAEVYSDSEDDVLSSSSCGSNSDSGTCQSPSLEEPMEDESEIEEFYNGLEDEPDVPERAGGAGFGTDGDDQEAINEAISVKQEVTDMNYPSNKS

[3] = biological target: T3, NAD-dependent protein deacetylase sirtuin-3, mitochondrial (Homo sapiens, UniProt Q9NTG7); experiment: Inhibition of His6-tagged human SIRT3 deacetylation activity using SIRT3 acetyl-lysine as substrate substrate in presence of beta-NAD+ after 10 mins by reversed-phase HPLC analysis
T3 sequence (Q9NTG7 whole entry): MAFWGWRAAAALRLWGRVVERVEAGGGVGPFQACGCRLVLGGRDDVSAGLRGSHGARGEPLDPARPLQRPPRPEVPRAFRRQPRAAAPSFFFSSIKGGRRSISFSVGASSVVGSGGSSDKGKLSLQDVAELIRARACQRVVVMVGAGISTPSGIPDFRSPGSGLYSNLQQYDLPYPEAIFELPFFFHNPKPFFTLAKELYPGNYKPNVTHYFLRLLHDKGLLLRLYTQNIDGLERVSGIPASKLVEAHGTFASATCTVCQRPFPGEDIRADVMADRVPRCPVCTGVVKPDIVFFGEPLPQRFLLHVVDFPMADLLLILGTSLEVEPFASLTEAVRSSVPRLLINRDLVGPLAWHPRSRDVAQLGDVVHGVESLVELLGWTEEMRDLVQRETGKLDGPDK

MCF7 [4] = experiment: Antiproliferative activity against human MCF7 cells assessed as cell growth inhibition at 100 uM measured after 72 hrs by MTT assay relative to control; assay type: functional; conditions: MCF7, 72 h, read-out: GI
Procedure, shortened: (§2)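 MCF-7 cells, 5 x 10³ per well, grown overnight in DMEM with 10% FBS, then exposed at 37 °C to 0, 5, 12.5, 25, 50 or 100 μM final (water stock) for 24, 48 or 72 h. Afterwards, PBS wash, MTT at 0.5 mg/mL final for 4 h at 37 °C, DMSO solubilization, absorbance at 568 nm; mean of five measurements.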

[5] = biological target: T4, NAD-dependent protein deacetylase sirtuin-7 (Homo sapiens, UniProt Q9NRC8); experiment: Inhibition of tRNA-activated His6-tagged human SIRT7 deacetylation activity using acetyl-lysine as substrate in presence of beta-NAD+ after 30 mins by reversed-phase HPLC analysis
T4 sequence (Q9NRC8 whole entry): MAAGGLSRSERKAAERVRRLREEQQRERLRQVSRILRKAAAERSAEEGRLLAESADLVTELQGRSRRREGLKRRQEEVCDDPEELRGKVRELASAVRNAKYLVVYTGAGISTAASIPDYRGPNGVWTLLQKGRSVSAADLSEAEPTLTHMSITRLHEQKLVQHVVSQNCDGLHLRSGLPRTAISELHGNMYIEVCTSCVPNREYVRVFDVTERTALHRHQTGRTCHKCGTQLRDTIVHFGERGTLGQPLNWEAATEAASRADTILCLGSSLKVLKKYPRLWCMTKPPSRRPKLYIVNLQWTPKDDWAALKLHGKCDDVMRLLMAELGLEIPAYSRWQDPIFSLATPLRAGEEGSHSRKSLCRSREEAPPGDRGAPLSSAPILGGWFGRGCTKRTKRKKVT
Procedure, shortened: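 His₆-SIRT7 (570 nM) with yeast tRNA (3-fold molar excess over enzyme) and RNase inhibitor (~1 U/μL). Substrate: 1.8 mM H3 12-24 K18-acetyl peptide with 3 mM β-NAD⁺, in 50 mM Hepes pH 8.0, 150 mM NaCl, 1 mM DTT, no KCl or MgCl₂; 30 min at 37 °C. Acid quench, C18 HPLC at 214 nm; IC50 by Dixon plot.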

MCF7 [6] = experiment: Antiproliferative activity against human MCF7 cells assessed as cell growth inhibition measured up to 72 hrs by MTT assay; assay type: functional, cell-based; procedure, shortened: as §2
[7] = biological target: NAD-dependent protein deacylase sirtuin-5, mitochondrial (Homo sapiens, UniProt Q9NXA8); experiment: Inhibition of His6-tagged human SIRT5 desuccinylation activity using succinyl-lysine as substrate in presence of beta-NAD+ after 5 mins by reversed-phase HPLC analysis; conditions: in the assay text read “GST-tagged” for “His6-tagged”
Procedure, shortened: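 GST-SIRT5 (370 nM) with 0.88 mM succinyl-lysine peptide and 0.8 mM β-NAD⁺ in 50 mM Hepes pH 8.0, 137 mM NaCl, 2.7 mM KCl, 1 mM MgCl₂, 1 mM DTT; 5 min at 37 °C. Stopped with 100 mM HCl/0.16 M acetic acid; C18 HPLC at 214 nm, turnover <10%; IC50 by Dixon plot.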

[8] = biological target: NAD-dependent protein deacylase sirtuin-6 (Homo sapiens, UniProt Q8N6T7); experiment: Inhibition of His6-tagged human SIRT6 demyristoylation activity using myristoyl-lysine substrate in presence of beta-NAD+ after 12 mins by reversed-phase HPLC analysis
Procedure, shortened: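 His₆-SIRT6 (313 nM) with 0.02 mM myristoyl-lysine peptide and 0.2 mM β-NAD⁺ in Hepes pH 8.0 buffer with NaCl, KCl, MgCl₂ and 1 mM DTT; 12 min at 37 °C. Acid quench, C18 HPLC at 214 nm, turnover <10%; IC50 from Dixon plots.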

SK-MEL-2 = experiment: Antiproliferative activity against human SK-MEL-2 cells assessed as cell growth inhibition measured up to 72 hrs by MTT assay; assay type: functional, cell-based
Procedure, shortened: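 SK-MEL-2 melanoma cells, 5 x 10³ per well, grown overnight in MEM with 10% FBS, then exposed at 37 °C to 0, 5, 12.5, 25, 50 or 100 μM final (water stock) for 24, 48 or 72 h. Afterwards, PBS wash, MTT at 0.5 mg/mL final for 4 h at 37 °C, DMSO solubilization, A568 read; mean of five measurements.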

[9] = biological target: T5, NAD-dependent protein deacetylase sirtuin-1 (Homo sapiens) (UniProt Q96EB6); experiment: Inhibition of SIRT1 deacetylation activity in human HCT116 cells assessed as increase in acetylated p53 K382 level by Western blot analysis; assay type: cell-based; conditions: HCT-116
T5 sequence (whole entry): T2 sequence (Q96EB6 whole entry)
Procedure, shortened: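 HCT116 cells (5 x 10⁵) in McCoy 5A with 10% FBS, treated 8 h at 37 °C at 0, 0.5, 2, 10, 50 and 100 μM final (water stock). Lysates run on SDS-PAGE, transferred to PVDF, probed with anti-acetyl-p53 K382 and anti-p53, HRP secondary, ECL detection.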

[10] = Enzymatic stability assessed as pronase (unknown origin)-mediated compound hydrolysis at pH 7.3 measured up to 30 mins by HPLC method; assay type: ADME, Homo sapiens; conditions: buffer, pH 7.3, 0.5 h
Procedure, shortened: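 Compound solution in water (160 μM) mixed 1:1 with Streptomyces griseus pronase (8 ng/μL) in 100 mM Tris·HCl pH 7.3 at 37 °C. Aliquots quenched with 1.0 M acetic acid at 0, 2.5, 5, 10, 20 and 30 min, then C18 RP-HPLC at 214 nm; mean of two measurements.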

Sequence of NAD-dependent protein deacylase sirtuin-6 (Q8N6T7 whole entry): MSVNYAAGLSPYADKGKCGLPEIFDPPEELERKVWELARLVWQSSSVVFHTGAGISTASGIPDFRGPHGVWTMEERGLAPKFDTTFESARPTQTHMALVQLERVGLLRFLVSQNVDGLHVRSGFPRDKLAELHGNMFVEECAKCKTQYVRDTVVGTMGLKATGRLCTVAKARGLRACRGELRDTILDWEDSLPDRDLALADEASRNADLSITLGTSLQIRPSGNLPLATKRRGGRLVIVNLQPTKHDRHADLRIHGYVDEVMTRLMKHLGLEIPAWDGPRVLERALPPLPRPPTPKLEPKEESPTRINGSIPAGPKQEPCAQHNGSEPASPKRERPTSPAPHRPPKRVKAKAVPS
Sequence of NAD-dependent protein deacylase sirtuin-5, mitochondrial (Q9NXA8 whole entry): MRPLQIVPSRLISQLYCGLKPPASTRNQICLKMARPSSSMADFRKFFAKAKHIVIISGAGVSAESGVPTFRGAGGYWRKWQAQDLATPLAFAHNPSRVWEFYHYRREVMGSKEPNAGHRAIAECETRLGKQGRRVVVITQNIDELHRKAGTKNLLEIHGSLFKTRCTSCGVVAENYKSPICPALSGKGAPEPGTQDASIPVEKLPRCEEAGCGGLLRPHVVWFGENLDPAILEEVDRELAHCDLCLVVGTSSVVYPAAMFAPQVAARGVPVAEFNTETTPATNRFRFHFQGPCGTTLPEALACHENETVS

Structure (SMILES)	IC50 [1] [µM]	IC50 [2] [µM]	IC50 [3] [µM]	also measured
CSCC[C@@H]1NC(=O)[C@@H](NC(=O)[C@H](CCCCNC(C)=S)NC(=O)[C@H](CCCCN)NC(=O)[C@H](Cc2c[nH]cn2)NC(C)=O)Cc2ccc(cc2)OCCCCCNC1=O	115	13.6		
CSCC[C@H](NC(=O)[C@H](CC(C)C)NC(=O)[C@H](CCCCNC(C)=S)NC(=O)[C@@H]1Cc2ccc(cc2)OCCCC(=O)N[C@@H](Cc2c[nH]cn2)C(=O)N1)C(N)=O	0.68	0.171	0.75	
CSCC[C@@H]1NC(=O)[C@@H](NC(=O)[C@H](CCCCNC(C)=S)NC(=O)[C@H](CCCCN)NC(=O)[C@H](Cc2c[nH]cn2)NC(C)=O)Cc2ccc(cc2)OCCCNC1=O	60.8	34.3		
CC/C(=C(\c1ccccc1)c1ccc(OCCN(C)C)cc1)c1ccccc1 [TAMOXIFEN]				inhibition of growth at 100 µM (MCF7 [4]): > 80%
CSCC[C@@H]1NC(=O)[C@@H](NC(=O)[C@H](CCCCNC(C)=S)NC(=O)[C@H](CCCCN)NC(=O)[C@H](Cc2c[nH]cn2)NC(C)=O)Cc2ccc(cc2)OCCCCCCCNC1=O	25.5	22.6	217	
CSCC[C@@H]1NC(=O)[C@@H](NC(=O)[C@H](CCCCNC(C)=S)NC(=O)[C@H](CCCCN)NC(=O)[C@H](Cc2c[nH]cn2)NC(C)=O)Cc2ccc(cc2)OCCCCCCCCCCNC1=O	17.9	56.7	13.1	

Now from value to compound, other results behind:

IC50 [1] [µM]	IC50 [2] [µM]	IC50 [3] [µM]	Structure (SMILES)	also measured
1.33	0.673		CSCC[C@H](NC(=O)[C@H](CC(C)C)NC(=O)[C@H](CCCCNC(C)=S)NC(=O)[C@@H]1Cc2ccc(cc2)OCCCCCCCC(=O)N[C@@H](Cc2c[nH]cn2)C(=O)N1)C(N)=O	
4.31	1.25	1.1	CSCC[C@H](NC(=O)[C@H](CC(C)C)NC(=O)[C@H](CCCCNC(C)=S)NC(=O)[C@@H]1Cc2ccc(cc2)OCCCCCCCCCCC(=O)N[C@@H](Cc2c[nH]cn2)C(=O)N1)C(N)=O	
1.03	0.646		CSCC[C@H](NC(=O)[C@H](CC(C)C)NC(=O)[C@H](CCCCNC(C)=S)NC(=O)[C@@H]1Cc2ccc(cc2)OCCCCCC(=O)N[C@@H](Cc2c[nH]cn2)C(=O)N1)C(N)=O	
0.253	0.54	0.72	CSCC[C@@H]1NC(=O)[C@@H](NC(=O)[C@H](CCCCNC(C)=S)NC(=O)[C@@H]2Cc3ccc(cc3)OCCCC(=O)N[C@@H](Cc3c[nH]cn3)C(=O)N2)Cc2ccc(cc2)OCCCCCNC1=O	IC50 [5]: 78.9 µM; Activity (MCF7 [6]): Dose-dependent effect; IC50 [7]: 443 µM; IC50 [8]: 390 µM; Activity (SK-MEL-2): Dose-dependent effect; inhibition [9]: Dose-dependent effect; Stability [10]: Stable
